The results in this text go back to PubChem BioAssay.

Active and inactive are the calls of the source.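 Rule for the calls, unless noted: active = current rise at least 3 SD above the untreated control mean in each of two repeat wells; inactive = the rest.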

Chain of Potassium voltage-gated channel subfamily KQT member 2 (Rattus norvegicus) (O88943 whole entry, looked up): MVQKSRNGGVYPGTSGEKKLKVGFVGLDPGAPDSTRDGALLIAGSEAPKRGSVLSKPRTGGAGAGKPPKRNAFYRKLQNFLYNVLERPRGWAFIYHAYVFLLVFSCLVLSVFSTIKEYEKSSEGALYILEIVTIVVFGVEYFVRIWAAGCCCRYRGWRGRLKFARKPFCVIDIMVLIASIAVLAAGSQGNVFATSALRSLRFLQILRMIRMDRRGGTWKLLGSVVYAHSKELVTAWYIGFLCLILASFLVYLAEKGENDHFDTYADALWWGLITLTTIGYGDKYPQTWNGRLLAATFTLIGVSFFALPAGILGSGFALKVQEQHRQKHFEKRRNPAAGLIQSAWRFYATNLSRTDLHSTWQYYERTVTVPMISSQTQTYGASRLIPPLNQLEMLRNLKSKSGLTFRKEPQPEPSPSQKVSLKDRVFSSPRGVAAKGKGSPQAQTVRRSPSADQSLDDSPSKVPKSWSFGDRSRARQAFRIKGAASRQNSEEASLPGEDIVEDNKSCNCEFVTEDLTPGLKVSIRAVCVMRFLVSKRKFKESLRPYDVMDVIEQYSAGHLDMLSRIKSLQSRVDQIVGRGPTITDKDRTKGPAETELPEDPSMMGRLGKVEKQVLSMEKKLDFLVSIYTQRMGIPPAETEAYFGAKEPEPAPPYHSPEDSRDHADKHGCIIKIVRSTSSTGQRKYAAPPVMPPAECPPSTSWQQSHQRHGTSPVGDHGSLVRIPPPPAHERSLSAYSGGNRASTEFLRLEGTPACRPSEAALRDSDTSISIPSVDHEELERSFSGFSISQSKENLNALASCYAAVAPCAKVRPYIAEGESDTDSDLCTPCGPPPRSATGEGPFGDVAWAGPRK

The first experiment concerns the target Potassium voltage-gated channel subfamily KQT member 2 (Rattus norvegicus) (UniProt O88943). The experiment can be described thus: rat KCNQ2 channel potentiation, selectivity assay for KCNQ1 potentiator project, KCNQ2-CHO-K1 cells (AID 493009;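 active = mean duplicate potentiation above the buffer control mean plus 5 SD of buffer wells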;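 note: assay conditions were tuned for KCNQ1 rather than KCNQ2 modulators; signal is max minus min fluorescence divided by baseline after thallium stimulus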). The conditions noted are these: FluxOR thallium flux fluorescence, at 10 µM; stronger effect = higher value, scaled: buffer 0, activator control 100.
Consider `O=C(Nc1nnc(-c2ccc(Cl)cc2)o1)c1ccccc1Br`, for which the potentiation is 234% (active).

On to `CC(=O)c1ccc(OCc2cc(C(=O)N(C)Cc3nc4c(C)cccc4[nH]3)no2)cc1`, for which the result was inactive.

Turning to `Cc1cc(C)c2nc(NC(=O)c3cc(C)on3)sc2c1`, the potentiation is 166% (active).

In the case of `O=C(NC(=S)NC1CCCCC1)c1ccc(F)cc1`, the outcome was inactive.

`O=c1cc(N2CCc3ccccc32)[nH]c(=O)n1Cc1ccc(F)cc1`: the result was inactive.

Regarding `S=c1nc(Cc2ccc(Cl)cc2)[nH]c2ccccc12`, the potentiation was 350% (active).

On to `Cc1sc2nc(C(C)C)nc(SCC(=O)N3c4ccccc4CC3C)c2c1C` (stereo not drawn), for which the potentiation was 177% (active).

Regarding `Cc1sc(NC(=O)c2ccccc2)c(C(c2ccc(Cl)cc2)N2CCN(CCO)CC2)c1C` (stereo not drawn), the result was inactive.

Turning to `O=C(COC(=O)c1ccccc1)Nc1ccccc1N1CCOCC1`, the outcome was inactive.

With `S=c1[nH]c2ccc(Cl)cc2s1`, the potentiation is 526% (active).

As for `COc1ccc(CCC(=O)NCCOc2ccc(C)cc2)cc1`, the result was inactive.

In the case of `COc1cc(NS(=O)(=O)c2ccc(NC(=S)NC(=O)c3sc4cc(F)ccc4c3Cl)cc2)nc(OC)n1`, the outcome was inactive.

For the molecule `CCOC(=O)C1CCCN(C(=O)C2CCN(S(=O)(=O)c3ccc4ccccc4c3)CC2)C1` (stereo not drawn), the result was inactive.

Consider `CCc1ccc(NC(=O)C(=O)NNC(=O)c2cccc(OC)c2)cc1`, for which the potentiation was 339% (active).

In the case of `O=C(O)c1ccccc1C(=O)NNc1ccc(Cl)cc1`, the outcome was inactive.

For the molecule `CCC(C)[C@H](N)c1nnc(SCC(=O)Nc2cccc(Cl)c2)o1` (stereo partly drawn), the potentiation is 162% (active).

As for `Cn1c(=O)nc2n(Cc3ccccc3)c3ccccc3cc-2c1=O`, the outcome was inactive.

On to `CSc1nsc(SCC(=O)Nc2ccccc2)n1`, for which the result was inactive.

On to `Cc1cccc(/C=C2/S/C(=N/N=C3\CC4CCC3(C)C4(C)C)NC2=O)c1` (stereo not drawn), for which the outcome was inactive.

Take `COc1ccc(OC)c(S(=O)(=O)Nc2ccc3c(c2)N(C(C)=O)CCC3)c1`: the outcome was inactive.

Turning to `CC1CCCCN1S(=O)(=O)c1ccc(S(=O)(=O)N(CC(=O)Nc2ccccc2)Cc2cccs2)cc1` (stereo not drawn), the result was inactive.

With `CCCCNC(=S)NNC(=O)c1nn(C)c(C)c1Cl`, the outcome was inactive.

In the case of `CSc1ccc(/C=N/NC(=O)c2cccs2)cc1`, the result was inactive.

Regarding `CCCCCn1c(=S)[nH]c2ncccc2c1=O`, the potentiation is 200% (active).

In the case of `COc1ccc(NC(=O)/C(=C/c2ccc(OC(C)=O)c(OC)c2)NC(C)=O)cc1`, the result was inactive.

For `CCCN(CCC)C(=S)NC(=O)c1ccc(-c2ccccc2)cc1`, the potentiation was 556% (active).

Consider `CCN1C(=O)/C(=C/c2ccc(OCc3ccc(C(=O)O)cc3)c(Cl)c2)NC1=S`, for which the potentiation was 168% (active).

As for `Cc1cc(S(=O)(=O)N2CCOCC2)ccc1OCC(=O)Nc1ccc(Br)cc1F`, the result was inactive.

As to `O=C(N/N=C/c1ccc(Sc2ccccn2)o1)c1cc2ccccc2cc1O`, the potentiation was 277% (active).

For `O=C(O)c1ccc2c(c1)C(=O)N(c1ccc(Cl)cn1)C2=O`, the outcome was inactive.

With `COc1ccc(C(=O)CSc2nnc(CNC(=O)c3ccc(OC)cc3)n2C)cc1`, the result was inactive.

As to `O=C(NC(=S)Nc1ccccc1N1CCCC1)c1ccco1`, the potentiation is 174% (active).

Turning to `CSC(C(=O)c1cc2ccccc2o1)c1ccccc1` (stereo not drawn), the result was inactive.

On to `Cc1ccccc1N(CC(=O)N/N=C/c1cc(C)n(-c2ccccc2C)c1C)S(C)(=O)=O`, for which the result was inactive.

Turning to `COc1cccc(OC)c1C(=O)Nc1cccc(-c2ccc3nncn3n2)c1`, the outcome was inactive.

As for `Cc1nn(CC(=O)NC(C)c2ccccc2)c(=O)c2ccccc12` (stereo not drawn), the potentiation was 172% (active).

With `Cc1sc2nc[nH]c(=S)c2c1-c1ccccc1`, the potentiation was 304% (active).

On to `CN(C)CCCn1c(=O)n(C2CCCCC2)c(=O)c2c3c(sc21)CCCCC3`, for which the potentiation is 154% (active).

Turning to `CCOc1ccc(CN(CCC#N)C(=S)NC(=O)c2ccccc2)cc1`, the potentiation was 216% (active).

Another experiment deals with Potassium voltage-gated channel subfamily KQT member 1 (Homo sapiens) (UniProt P51787). The experiment can be described thus: KCNQ1 channel current potentiators, confirmation, orthogonal assay for KCNQ1 potentiator project, IonWorks patch clamp, KCNQ1-CHO cells (AID 493184). The conditions noted are these: automated patch clamp current, at 10 µM; stronger effect = higher value. In a few lines: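 Test system: KCNQ1-expressing CHO cells. Medium: pH 7.4 external bath. Probe or stimulus: voltage step from -90 mV holding to +40 mV, 2,000 ms. Compound: 10 µM final, single point. Detection: automated perforated-patch electrophysiology. Read-out: percent current increase versus pre-compound level. Repeats: two replicates.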
Chain of Potassium voltage-gated channel subfamily KQT member 1 (Homo sapiens) (P51787 whole entry, looked up): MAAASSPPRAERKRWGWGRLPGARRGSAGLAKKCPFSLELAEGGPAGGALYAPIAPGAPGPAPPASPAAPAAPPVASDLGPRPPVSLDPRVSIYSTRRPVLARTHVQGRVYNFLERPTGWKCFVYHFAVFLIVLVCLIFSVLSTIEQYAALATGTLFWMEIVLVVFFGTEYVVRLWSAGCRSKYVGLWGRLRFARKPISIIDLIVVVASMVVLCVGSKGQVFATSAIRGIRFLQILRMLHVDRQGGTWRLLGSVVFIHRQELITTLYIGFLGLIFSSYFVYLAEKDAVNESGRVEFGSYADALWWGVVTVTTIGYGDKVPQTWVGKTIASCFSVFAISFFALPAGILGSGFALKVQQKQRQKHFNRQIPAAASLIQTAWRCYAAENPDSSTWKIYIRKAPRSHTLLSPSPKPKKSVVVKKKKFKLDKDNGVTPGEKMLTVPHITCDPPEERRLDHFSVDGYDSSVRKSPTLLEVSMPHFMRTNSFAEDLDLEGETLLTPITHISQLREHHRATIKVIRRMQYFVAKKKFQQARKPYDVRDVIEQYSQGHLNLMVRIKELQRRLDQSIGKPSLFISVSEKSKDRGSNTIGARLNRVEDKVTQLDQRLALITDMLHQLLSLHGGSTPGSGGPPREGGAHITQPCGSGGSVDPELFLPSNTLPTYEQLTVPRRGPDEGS
In general terms: In patch-clamp work, channel activity is measured electrically.
With `O=C(Nc1nnc(-c2ccc(Cl)cc2)o1)c1ccccc1Br`, the result was inactive.

Turning to `CC(=O)c1ccc(OCc2cc(C(=O)N(C)Cc3nc4c(C)cccc4[nH]3)no2)cc1`, the outcome was inactive.

`Cc1cc(C)c2nc(NC(=O)c3cc(C)on3)sc2c1`: the outcome was inactive.

For the molecule `O=C(NC(=S)NC1CCCCC1)c1ccc(F)cc1`, the result was inactive.

Turning to `O=c1cc(N2CCc3ccccc32)[nH]c(=O)n1Cc1ccc(F)cc1`, the result was inactive.

As for `S=c1nc(Cc2ccc(Cl)cc2)[nH]c2ccccc12`, the result was inactive.

Consider `Cc1sc2nc(C(C)C)nc(SCC(=O)N3c4ccccc4CC3C)c2c1C` (stereo not drawn), for which the outcome was inactive.

As to `Cc1sc(NC(=O)c2ccccc2)c(C(c2ccc(Cl)cc2)N2CCN(CCO)CC2)c1C` (stereo not drawn), the outcome was inactive.

For the molecule `O=C(COC(=O)c1ccccc1)Nc1ccccc1N1CCOCC1`, the result was inactive.

Regarding `S=c1[nH]c2ccc(Cl)cc2s1`, the result was inactive.

Take `COc1ccc(CCC(=O)NCCOc2ccc(C)cc2)cc1`: the outcome was inactive.

As for `COc1cc(NS(=O)(=O)c2ccc(NC(=S)NC(=O)c3sc4cc(F)ccc4c3Cl)cc2)nc(OC)n1`, the result was inactive.

As for `CCOC(=O)C1CCCN(C(=O)C2CCN(S(=O)(=O)c3ccc4ccccc4c3)CC2)C1` (stereo not drawn), the outcome was inactive.

Take `CCc1ccc(NC(=O)C(=O)NNC(=O)c2cccc(OC)c2)cc1`: the result was inactive.

Regarding `O=C(O)c1ccccc1C(=O)NNc1ccc(Cl)cc1`, the outcome was inactive.

`CCC(C)[C@H](N)c1nnc(SCC(=O)Nc2cccc(Cl)c2)o1` (stereo partly drawn): the outcome was inactive.

Turning to `Cn1c(=O)nc2n(Cc3ccccc3)c3ccccc3cc-2c1=O`, the result was inactive.

Consider `CSc1nsc(SCC(=O)Nc2ccccc2)n1`, for which the outcome was inactive.

Regarding `Cc1cccc(/C=C2/S/C(=N/N=C3\CC4CCC3(C)C4(C)C)NC2=O)c1` (stereo not drawn), the result was inactive.

On to `COc1ccc(OC)c(S(=O)(=O)Nc2ccc3c(c2)N(C(C)=O)CCC3)c1`, for which the outcome was inactive.

Consider `CC1CCCCN1S(=O)(=O)c1ccc(S(=O)(=O)N(CC(=O)Nc2ccccc2)Cc2cccs2)cc1` (stereo not drawn), for which the result was inactive.

In the case of `CCCCNC(=S)NNC(=O)c1nn(C)c(C)c1Cl`, the result was inactive.

As for `CSc1ccc(/C=N/NC(=O)c2cccs2)cc1`, the result was inactive.

For `CCCCCn1c(=S)[nH]c2ncccc2c1=O`, the result was inactive.

For `COc1ccc(NC(=O)/C(=C/c2ccc(OC(C)=O)c(OC)c2)NC(C)=O)cc1`, the outcome was inactive.

Take `CCCN(CCC)C(=S)NC(=O)c1ccc(-c2ccccc2)cc1`: the result was inactive.

With `CCN1C(=O)/C(=C/c2ccc(OCc3ccc(C(=O)O)cc3)c(Cl)c2)NC1=S`, the outcome was inactive.

Consider `Cc1cc(S(=O)(=O)N2CCOCC2)ccc1OCC(=O)Nc1ccc(Br)cc1F`, for which the outcome was inactive.

As to `O=C(N/N=C/c1ccc(Sc2ccccn2)o1)c1cc2ccccc2cc1O`, the result was inactive.

As for `O=C(O)c1ccc2c(c1)C(=O)N(c1ccc(Cl)cn1)C2=O`, the outcome was inactive.

Turning to `COc1ccc(C(=O)CSc2nnc(CNC(=O)c3ccc(OC)cc3)n2C)cc1`, the result was inactive.

On to `O=C(NC(=S)Nc1ccccc1N1CCCC1)c1ccco1`, for which the result was inactive.

Regarding `CSC(C(=O)c1cc2ccccc2o1)c1ccccc1` (stereo not drawn), the outcome was inactive.

Turning to `Cc1ccccc1N(CC(=O)N/N=C/c1cc(C)n(-c2ccccc2C)c1C)S(C)(=O)=O`, the result was inactive.

For the molecule `COc1cccc(OC)c1C(=O)Nc1cccc(-c2ccc3nncn3n2)c1`, the outcome was inactive.

With `Cc1nn(CC(=O)NC(C)c2ccccc2)c(=O)c2ccccc12` (stereo not drawn), the outcome was inactive.

In the case of `Cc1sc2nc[nH]c(=S)c2c1-c1ccccc1`, the outcome was inactive.

In the case of `CN(C)CCCn1c(=O)n(C2CCCCC2)c(=O)c2c3c(sc21)CCCCC3`, the result was inactive.

With `CCOc1ccc(CN(CCC#N)C(=S)NC(=O)c2ccccc2)cc1`, the outcome was inactive.
